Results published in ChEMBL document CHEMBL1142300, “4-Aminopyrimidine tetrahydronaphthols: a series of novel vanilloid receptor-1 antagonists with improved solubility properties” (Bioorg Med Chem Lett, 2008).
≈ marks a conversion by molar mass, not a printed value.

Key:
[1] = target: Transient receptor potential cation channel subfamily V member 1 (Homo sapiens, UniProt Q8NER1); assay: Antagonist activity at human TRPV1 expressed in CHO cells assessed as inhibition of capsaicin-induced calcium mobilization; type: functional, cell-based
Transient receptor potential cation channel subfamily V member 1 (Homo sapiens, UniProt Q8NER1), sequence (Q8NER1 whole entry): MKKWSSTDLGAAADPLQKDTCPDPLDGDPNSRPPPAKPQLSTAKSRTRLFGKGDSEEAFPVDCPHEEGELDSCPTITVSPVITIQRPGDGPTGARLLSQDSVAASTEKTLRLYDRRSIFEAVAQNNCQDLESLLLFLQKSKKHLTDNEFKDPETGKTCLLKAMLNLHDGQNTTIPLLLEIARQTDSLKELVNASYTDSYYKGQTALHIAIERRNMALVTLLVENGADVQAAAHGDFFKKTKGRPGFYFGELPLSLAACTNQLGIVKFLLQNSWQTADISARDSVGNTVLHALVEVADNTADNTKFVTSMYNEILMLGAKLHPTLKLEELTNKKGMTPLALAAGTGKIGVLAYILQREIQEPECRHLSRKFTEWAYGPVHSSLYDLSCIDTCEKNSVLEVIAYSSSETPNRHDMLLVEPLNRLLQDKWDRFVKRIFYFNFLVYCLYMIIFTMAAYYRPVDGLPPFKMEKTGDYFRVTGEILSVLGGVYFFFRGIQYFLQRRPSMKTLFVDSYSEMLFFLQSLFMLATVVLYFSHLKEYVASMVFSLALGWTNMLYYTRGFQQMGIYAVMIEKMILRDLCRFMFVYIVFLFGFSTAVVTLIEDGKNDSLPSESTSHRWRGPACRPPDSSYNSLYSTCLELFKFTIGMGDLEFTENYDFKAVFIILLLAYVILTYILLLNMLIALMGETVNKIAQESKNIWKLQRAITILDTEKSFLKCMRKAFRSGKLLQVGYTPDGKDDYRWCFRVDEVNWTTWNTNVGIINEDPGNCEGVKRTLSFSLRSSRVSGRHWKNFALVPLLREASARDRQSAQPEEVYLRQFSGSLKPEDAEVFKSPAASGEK
Outline: (§1)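 Inhibition of capsaicin-evoked 45Ca2+ uptake into CHO cells stably expressing human or rat TRPV1; IC50 taken as mean of at least three measurements ± SEM. Compounds were also run separately for agonist activity.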

[2] = target: Transient receptor potential cation channel subfamily V member 1 (Rattus norvegicus, UniProt O35433); assay: Antagonist activity at rat TRPV1 expressed in CHO cells assessed as inhibition of capsaicin-induced calcium mobilization; type: functional, cell-based; outline: as §1
Transient receptor potential cation channel subfamily V member 1 (Rattus norvegicus, UniProt O35433), sequence (O35433 whole entry): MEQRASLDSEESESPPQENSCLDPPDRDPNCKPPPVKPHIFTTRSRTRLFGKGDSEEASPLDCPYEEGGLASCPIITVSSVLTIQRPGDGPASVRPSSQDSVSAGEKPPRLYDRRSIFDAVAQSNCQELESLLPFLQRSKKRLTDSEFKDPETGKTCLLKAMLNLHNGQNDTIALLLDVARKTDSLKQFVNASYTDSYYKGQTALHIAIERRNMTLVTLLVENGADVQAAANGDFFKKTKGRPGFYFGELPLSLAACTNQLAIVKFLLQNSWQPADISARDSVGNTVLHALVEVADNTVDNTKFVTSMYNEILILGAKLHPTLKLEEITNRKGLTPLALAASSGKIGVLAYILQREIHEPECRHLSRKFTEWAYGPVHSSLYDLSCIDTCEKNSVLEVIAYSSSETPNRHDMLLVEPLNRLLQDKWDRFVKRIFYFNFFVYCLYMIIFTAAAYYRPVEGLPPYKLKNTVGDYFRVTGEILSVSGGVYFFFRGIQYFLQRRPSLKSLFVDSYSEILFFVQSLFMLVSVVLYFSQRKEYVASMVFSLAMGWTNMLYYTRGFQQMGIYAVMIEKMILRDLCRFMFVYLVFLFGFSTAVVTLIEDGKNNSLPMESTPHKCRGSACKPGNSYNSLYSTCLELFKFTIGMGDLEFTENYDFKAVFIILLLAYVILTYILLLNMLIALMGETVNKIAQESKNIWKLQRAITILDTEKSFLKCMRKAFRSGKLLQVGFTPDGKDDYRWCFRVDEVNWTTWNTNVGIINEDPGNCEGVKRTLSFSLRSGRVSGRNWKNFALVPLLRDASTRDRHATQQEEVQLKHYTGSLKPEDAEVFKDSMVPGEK

[3] = Solubility in aqueous 0.01 N HCL; type: physicochemical
Outline: (§2)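 Thermodynamic solubility determined on a high-throughput automated platform in three aqueous media: 0.01 N HCl, phosphate-buffered saline pH 7.4, and simulated intestinal fluid pH 6.8.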

[4] = Solubility in phosphate buffered saline at pH 7.4; type: physicochemical; outline: as §2
[5] = (§3) Half life in iv dosed rat; type: ADME, organism-based; conditions: in vivo
[6] = Solubility in simulated intestinal fluid at pH 6.8; type: physicochemical; outline: as §2
[7] = Clearance in iv dosed rat; type: ADME, organism-based; conditions: in vivo
[8] = AUC in rat at 5 mg/kg, po; type: ADME, organism-based; design: dose 5 mg/kg, route oral; conditions: plasma
[9] = Bioavailability in rat at 5 mg/kg, po; type: ADME, organism-based; conditions: in vivo
Rattus norvegicus = assay: as §3; type: ADME, organism-based; conditions: in vivo
[10] = AUC in rat at 3 mg/kg, po; type: ADME, organism-based; design: dose 3 mg/kg, route oral; conditions: plasma
[11] = simulated intestinal fluid, read-out: Solubility
[12] = aqueous 0.01 N HCl, read-out: Solubility

| SMILES | IC50 [1] [nM] | IC50 [2] [nM] | Solubility ([3]; buffer) [µg/mL] | Solubility ([4]; buffer) [µg/mL] | further results |
| --- | --- | --- | --- | --- | --- |
| OC1CCc2c(Br)ccc(Nc3cc(-c4ccc(C(F)(F)F)cc4)ncn3)c2C1 (centres undefined) | 2.1 | 9.6 | – | – | half-life [5]: 5.5 h; AUC [8]: 7600 ng·h/mL; Solubility [6, 11]: 73 µg/mL (≈ 157 µM); clearance [7]: 6.5 mL/min/kg; Solubility [3, 12]: 7.2 µg/mL (≈ 15.5 µM); bioavailability [9]: 60%; Solubility ([4]; phosphate buffered saline, read-out: Solubility): 7.7 µg/mL (≈ 16.6 µM) |
| OC1CCc2c(Cl)ccc(Nc3cc(-c4ccc(C(F)(F)F)cc4)ncn3)c2C1 (centres undefined) | – | – | – | – | AUC [8]: 3400 ng·h/mL; bioavailability [9]: 34% |
| CSc1cccc(NC(=O)Nc2cccc3ccc(O)cc23)c1 | 13 | 35 | – | – | – |

Continued, in another order:

| IC50 [1] [nM] | IC50 [2] [nM] | Solubility ([3]; buffer) [µg/mL] | Solubility ([4]; buffer) [µg/mL] | SMILES | further results |
| --- | --- | --- | --- | --- | --- |
| 0.65 | 3.1 | 190 (≈ 493 µM) | 23 (≈ 59.7 µM) | OC1CCc2cccc(Nc3cc(-c4ccc(C(F)(F)F)cc4)ncn3)c2C1 (stereo in doubt; 4) | – |
| 0.62 | 5.5 | – | 9.1 (≈ 23.6 µM) | OC1CCc2cccc(Nc3cc(-c4ccc(C(F)(F)F)cc4)ncn3)c2C1 (single isomer, unassigned; (-)) | half-life [5]: 0.9 h; Solubility [6, 11]: 85 µg/mL (≈ 221 µM); clearance [7]: 96.7 mL/min/kg; Solubility [3, 12]: 160 µg/mL (≈ 415 µM) |
| 0.58 | 5.7 | 180 (≈ 467 µM) | 5.6 (≈ 14.5 µM) | OC1CCc2cccc(Nc3cc(-c4ccc(C(F)(F)F)cc4)ncn3)c2C1 (single isomer, unassigned; (+)) | t1/2 (Rattus norvegicus): 1.2 h; Solubility ([6]; simulated gi fluid): 60 µg/mL (≈ 156 µM) |
| – | – | < 0.1 | < 0.1 | CC(=O)Nc1nc2c(Oc3cc(-c4ccc(C(F)(F)F)cc4)ncn3)cccc2s1 [AMG-517] | AUC [10]: 5300 ng·h/mL; Solubility ([6]; simulated gi fluid): 0.66 µg/mL (≈ 1.53 µM) |
